# In ChEMBL document CHEMBL2440078, “Synthesis and biological evaluation of novel C-aryl d-glucofuranosides as sodium-dependent glucose co-transporter 2 inhibitors” (Bioorg Med Chem, 2013):
# Biological target: T1, Sodium/glucose cotransporter 2 (Homo sapiens, UniProt P31639)
# T1 sequence (P31639 whole entry): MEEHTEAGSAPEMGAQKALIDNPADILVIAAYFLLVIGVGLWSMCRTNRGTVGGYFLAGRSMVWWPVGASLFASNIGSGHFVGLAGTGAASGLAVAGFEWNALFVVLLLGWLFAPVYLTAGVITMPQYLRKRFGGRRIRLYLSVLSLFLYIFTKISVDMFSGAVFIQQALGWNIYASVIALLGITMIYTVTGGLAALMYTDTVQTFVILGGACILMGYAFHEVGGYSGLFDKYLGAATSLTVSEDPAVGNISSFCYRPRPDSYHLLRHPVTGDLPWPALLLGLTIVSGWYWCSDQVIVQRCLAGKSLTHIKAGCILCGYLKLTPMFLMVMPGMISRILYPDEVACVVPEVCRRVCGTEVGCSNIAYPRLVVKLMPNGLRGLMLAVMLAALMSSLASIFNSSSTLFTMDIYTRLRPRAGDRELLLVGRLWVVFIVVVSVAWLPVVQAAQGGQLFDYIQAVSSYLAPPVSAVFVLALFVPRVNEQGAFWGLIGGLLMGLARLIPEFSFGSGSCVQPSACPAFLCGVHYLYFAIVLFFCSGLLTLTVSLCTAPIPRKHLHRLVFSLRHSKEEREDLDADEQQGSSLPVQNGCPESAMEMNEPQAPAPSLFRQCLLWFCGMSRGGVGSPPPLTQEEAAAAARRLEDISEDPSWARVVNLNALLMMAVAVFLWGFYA
# Experiment: Inhibition of human SGLT2 expressed in CHO-K1 cells assessed as inhibition of [14C]-AMG uptake up to 120 mins by scintillation counting method
# Assay type: cell-based
# Method in brief: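 Uptake of 3 µM [¹⁴C]-AMG ± inhibitor at 37 °C, stopped with ice-cold KRH. Cells lysed in 0.1% SDS 24 h, then counted. Inhibition vs DMSO-only wells. EC₅₀ from sigmoidal fit, mean of ≥3 determinations.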
row,Structure (SMILES),EC50
1,CCc1ccc(Cc2cc([C@@H]3O[C@H]([C@H](O)CO)[C@H](O)[C@H]3O)c(OC)cc2Cl)cc1,0.62 µM
2,OC[C@@H](O)[C@H]1O[C@@H](c2ccc(Cl)c(Cc3ccc4c(c3)OCO4)c2)[C@H](O)[C@H]1O,> 50 µM
3,CCOc1ccc(Cc2cc([C@@H]3O[C@H]([C@H](O)CO)[C@H](O)[C@H]3O)ccc2C)cc1,34 µM
4,COc1ccccc1Cc1cc([C@@H]2O[C@H]([C@H](O)CO)[C@H](O)[C@H]2O)ccc1Cl,> 50 µM
5,COc1ccc(Cc2cc([C@@H]3O[C@H]([C@H](O)CO)[C@H](O)[C@H]3O)ccc2Cl)cc1,35 µM
6,CC(C)c1ccc(Cc2cc([C@@H]3O[C@H]([C@H](O)CO)[C@H](O)[C@H]3O)ccc2Cl)cc1,33 µM
7,CSc1ccc(Cc2cc([C@@H]3O[C@H]([C@H](O)CO)[C@H](O)[C@H]3O)ccc2Cl)cc1,3.7 µM
8,CCOc1ccc(Cc2cc([C@@H]3O[C@H]([C@H](O)CO)[C@H](O)[C@H]3O)ccc2Cl)cc1,> 50 µM
9,COc1cccc(Cc2cc([C@@H]3O[C@H]([C@H](O)CO)[C@H](O)[C@H]3O)ccc2Cl)c1,> 50 µM
10,COc1cc(Cl)c(Cc2ccc(C(C)C)cc2)cc1[C@@H]1O[C@H]([C@H](O)CO)[C@H](O)[C@H]1O,21 µM
11,CCOc1ccc(Cc2cc([C@@H]3O[C@H]([C@H](O)CO)[C@H](O)[C@H]3O)c(OC)cc2Cl)cc1,46 µM
12,Cc1ccc([C@@H]2O[C@H]([C@H](O)CO)[C@H](O)[C@H]2O)cc1Cc1ccc(C(C)C)cc1,11 µM
13,OC[C@@H](O)[C@H]1O[C@@H](c2ccc(Cl)c(Cc3ccc(F)cc3)c2)[C@H](O)[C@H]1O,> 50 µM
14,COc1ccc2cc(Cc3cc([C@@H]4O[C@H]([C@H](O)CO)[C@H](O)[C@H]4O)ccc3Cl)ccc2c1,5.1 µM
15,OC[C@@H](O)[C@H]1O[C@@H](c2ccc(Cl)c(Cc3ccc(Oc4ccccc4)cc3)c2)[C@H](O)[C@H]1O,> 50 µM
16,CCc1ccc(Cc2cc([C@@H]3O[C@H]([C@H](O)CO)[C@H](O)[C@H]3O)ccc2C)cc1,2.5 µM
